Experimental data from ChEMBL document CHEMBL3352409, “Synthetic reactions with rare taccalonolides reveal the value of C-22,23 epoxidation for microtubule stabilizing potency” (J Med Chem, 2014).
Activity calls are given as the source filed them. The rule behind the calls is not given here.

Experiments:
MDA-MB-231 [1] = assay: Antitumor activity against human MDA-MB-231 cells xenografted in nu/nu mouse assessed as tumor growth inhibition at 0.25 mg/kg, ip on days 0 and 3 measured after 1 week post final dose; type: functional, organism-based; parameters: dose 0.25 mg/kg
Outline: (§1)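 MDA-MB-231 tumor fragments implanted bilaterally in female nu/nu mice; randomized groups of 5, dosing started at mean tumor size 134 mm3. Compound given ip at 0.25 mg/kg on days 0 and 3, from a 1.25 mg/mL EtOH stock diluted at least 1:10 in 200 µL PBS. Tumor volume and body weight recorded 2-3 times weekly; 10 tumors averaged, with standard error.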

MDA-MB-231 [2] = assay: Antitumor activity against human MDA-MB-231 cells xenografted in nu/nu mouse assessed as tumor growth inhibition at 0.25 mg/kg, ip on days 0 and 3 measured after 17 days; type: functional, organism-based; parameters: dose 0.25 mg/kg; outline: as §1
MDA-MB-231 [3] = assay: Antitumor activity against human MDA-MB-231 cells xenografted in nu/nu mouse assessed as tumor growth inhibition at 0.25 mg/kg, ip on days 0 and 3 measured on day 7; type: functional, organism-based; parameters: dose 0.25 mg/kg; outline: as §1
HeLa [4] = assay: Antiproliferative activity against human HeLa cells by SRB assay; type: functional, cell-based
Outline: (§2)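 SRB assay in HeLa cells, IC50 from concentration-response; three independent experiments, each in triplicate, reported with standard deviation.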

HeLa [5] = assay: Stabilization of microtubules in interphase human HeLa cells at 4 nM after 18 hrs by immunofluorescence microscopy; type: cell-based
Outline: (§3)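 Interphase HeLa cells exposed to compound or EtOH vehicle for 18 h. Microtubules stained with a β-tubulin antibody and imaged by fluorescence microscopy.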

Tubulin (Sus scrofa) [6] = biological target: T1, Tubulin (Sus scrofa) (UniProt P02554+P02550); assay: Binding affinity to purified porcine brain tubulin at 0.7 uM by turbidimetry
Outline: (§4)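 Compound added from 100× EtOH stock (1% final EtOH). Polymerization started by shift to 37 °C and followed as turbidity at OD340.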

Mus musculus [7] = assay: Toxicity in human MDA-MB-231 cells xenografted nu/nu mouse assessed as mortality at 0.375 mg/kg, ip on days 0 and 3 measured on day 8 to day 11; type: organism-based; parameters: dose 0.375 mg/kg, route intraperitoneal; conditions: in vivo
Outline: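 Female nu/nu mice with bilateral MDA-MB-231 tumor fragment implants, groups of 5. Two doses were given on days 0 and 3, starting when mean tumor size was 134 mm3. Stock in 100% EtOH (1.25 mg/mL) was diluted at least 1:10 in 200 µL PBS just before ip injection. Mice were checked daily during dosing, weighed 2-3 times weekly, and scored for lethality after the last dose.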

Mus musculus [8] = assay: Toxicity in human MDA-MB-231 cells xenografted nu/nu mouse assessed as weight loss at 0.25 mg/kg, ip on days 0 and 3 measured on day 7; type: organism-based; parameters: dose 0.25 mg/kg, route intraperitoneal; conditions: in vivo; outline: as §1
Mus musculus [9] = assay: Toxicity in human MDA-MB-231 cells xenografted nu/nu mouse assessed as weight loss at 0.25 mg/kg, ip on days 0 and 3 measured on day 17; type: organism-based; parameters: dose 0.25 mg/kg, route intraperitoneal; conditions: in vivo; outline: as §1
HeLa [10] = assay: Stabilization of microtubules in interphase human HeLa cells at 10 nM after 18 hrs by immunofluorescence microscopy; type: cell-based; outline: as §3
MDA-MB-231 [11] = assay: Antitumor activity against human MDA-MB-231 cells xenografted in nu/nu mouse assessed as tumor growth inhibition at 0.75 mg/kg, ip on days 0, 3 and 7 measured on day 21; type: functional, organism-based; parameters: dose 0.75 mg/kg
Outline: (§5)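 MDA-MB-231 fragments implanted bilaterally in female nu/nu mice; groups of 5, dosing started at mean tumor size 134 mm3. Compound given ip on days 0, 3 and 7, from a 1 mg/mL EtOH stock diluted at least 1:10 in 200 µL PBS. Tumor volume and weight measured 2-3 times weekly; 10 tumors averaged, with standard error; mice sacrificed day 21.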

Mus musculus [12] = assay: Toxicity in human MDA-MB-231 cells xenografted nu/nu mouse assessed as weight loss at 0.75 mg/kg, ip on days 0, 3 and 7 measured on day 17; type: organism-based; parameters: dose 0.75 mg/kg, route intraperitoneal; conditions: in vivo; outline: as §5
Tubulin (Sus scrofa) [13] = biological target: T1, Tubulin (Sus scrofa); assay: Binding affinity to purified porcine brain tubulin at 6 uM by turbidimetry; outline: as §4
HeLa [14] = assay: Antiproliferative activity against human HeLa cells up to 50 uM by SRB assay; type: functional, cell-based; outline: as §2
HeLa [15] = assay: Ratio of taccalonolide A IC50 to compound IC50 for human HeLa cells by SRB assay; type: functional
HeLa [16] = assay: Ratio of taccalonolide AM IC50 to compound IC50 for human HeLa cells by SRB assay; type: functional
HeLa [17] = assay: Ratio of taccalonolide B IC50 to compound IC50 for human HeLa cells by SRB assay; type: functional

T1 sequence (P02550 whole entry, looked up): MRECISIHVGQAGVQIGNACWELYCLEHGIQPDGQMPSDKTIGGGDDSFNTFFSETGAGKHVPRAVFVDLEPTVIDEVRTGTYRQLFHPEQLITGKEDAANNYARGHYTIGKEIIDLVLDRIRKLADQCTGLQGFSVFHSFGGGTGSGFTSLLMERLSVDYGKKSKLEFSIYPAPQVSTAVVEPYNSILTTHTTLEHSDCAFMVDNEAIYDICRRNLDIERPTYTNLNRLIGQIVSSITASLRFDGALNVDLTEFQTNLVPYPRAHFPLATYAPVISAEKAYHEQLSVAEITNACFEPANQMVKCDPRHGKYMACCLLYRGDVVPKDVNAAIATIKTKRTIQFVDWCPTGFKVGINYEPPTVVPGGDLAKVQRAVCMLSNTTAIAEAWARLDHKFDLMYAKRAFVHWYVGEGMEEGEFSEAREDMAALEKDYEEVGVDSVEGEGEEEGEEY
T1 sequence (P02554 whole entry, looked up): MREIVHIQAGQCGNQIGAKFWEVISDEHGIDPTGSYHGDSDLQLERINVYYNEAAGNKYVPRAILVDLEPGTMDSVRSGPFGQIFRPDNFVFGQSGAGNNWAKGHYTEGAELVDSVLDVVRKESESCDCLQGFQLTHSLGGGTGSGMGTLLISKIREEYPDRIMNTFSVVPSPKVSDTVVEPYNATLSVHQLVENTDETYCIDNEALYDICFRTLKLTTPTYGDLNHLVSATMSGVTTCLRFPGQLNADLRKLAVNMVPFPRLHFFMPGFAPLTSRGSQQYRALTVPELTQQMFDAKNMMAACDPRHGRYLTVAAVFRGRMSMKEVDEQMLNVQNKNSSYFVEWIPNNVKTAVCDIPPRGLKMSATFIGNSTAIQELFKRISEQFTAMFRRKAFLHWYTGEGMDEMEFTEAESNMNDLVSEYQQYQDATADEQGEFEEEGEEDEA

## CC(=O)O[C@@H]1[C@H]2[C@@H]3[C@@H](OC(C)=O)C(=O)[C@@]4(O)C[C@@H]5O[C@@H]5[C@H](OC(=O)CC(C)C)[C@]4(C)[C@H]3C[C@H](OC(C)=O)[C@]2(C)[C@H]2[C@H](C)[C@@H]3O[C@@]34OC(=O)[C@@](C)(O)[C@]4(C)[C@H]12
MDA-MB-231 [1]
  TGI: Active
MDA-MB-231 [2]
  TGI: Active
MDA-MB-231 [3]
  TGI: Active
HeLa [4]
  IC50: 0.45 nM
HeLa [5]
  Activity: Active
Tubulin (Sus scrofa) [6]
  Activity: Active
Mus musculus [7]
  Activity: Toxic
Mus musculus [8]
  Activity: 10%
Mus musculus [9]
  Activity: Non-toxic

## CC(=O)O[C@H]1[C@H]2[C@H]([C@@H]3[C@@H](O)[C@@H]4[C@H]([C@H](C)[C@@H]5O[C@@]56OC(=O)[C@@](C)(O)[C@]46C)[C@@]3(C)[C@H]1OC(C)=O)[C@@H](O)C(=O)[C@@]1(O)C[C@@H]3O[C@@H]3[C@H](OC(C)=O)[C@]21C
HeLa [4]
  IC50: 8.4 nM

## CC(=O)O[C@@H]1[C@H]2[C@@H]3[C@@H](O)C(=O)[C@H]4C[C@@H]5O[C@@H]5[C@H](OC(C)=O)[C@]4(C)[C@H]3C[C@H](OC(C)=O)[C@]2(C)[C@H]2[C@H](C)[C@@H]3O[C@@]34OC(=O)[C@@](C)(O)[C@]4(C)[C@H]12
HeLa [4]
  IC50: 188 nM

## CC(=O)O[C@H]1C[C@H]2[C@H]([C@@H]3[C@@H](O)[C@@H]4[C@H]([C@H](C)[C@@H]5O[C@@]56OC(=O)[C@@](C)(O)[C@]46C)[C@]31C)[C@@H](O)C(=O)[C@H]1C[C@@H]3O[C@@H]3[C@H](O)[C@@]12C
HeLa [4]
  IC50: 685 nM

## CC(=O)O[C@H]1C[C@H]2[C@H]([C@@H]3[C@@H](O)[C@@H]4[C@H]([C@H](C)[C@@H]5O[C@@]56OC(=O)[C@@](C)(O)[C@]46C)[C@]31C)[C@@H](O)C(=O)[C@H]1C[C@@H]3O[C@@H]3[C@H](OC(=O)CC(C)C)[C@@]12C
HeLa [10]
  Activity: Active
MDA-MB-231 [11]
  Activity: inactive
Mus musculus [12]
  Activity: Non-toxic
HeLa [4]
  IC50: 0.88 nM
Tubulin (Sus scrofa) [13]
  Activity: Active

## CC(=O)O[C@@H]1[C@H](O)[C@H]2[C@@H]3[C@@H](O)[C@@H]4[C@H]([C@H](C)C=C5OC(=O)[C@@](C)(O)[C@@]54C)[C@@]3(C)[C@@H](OC(C)=O)[C@@H](OC(C)=O)[C@@H]2[C@]2(C)[C@@H]1C[C@@H]1O[C@@H]1[C@@H]2OC(C)=O
HeLa [14]
  Activity: inactive

## CC(=O)O[C@@H]1[C@H]2[C@H]3[C@H]([C@H](OC(C)=O)[C@H](OC(C)=O)[C@]2(C)[C@H]2[C@H](C)[C@@H]4O[C@@]45OC(=O)[C@@](C)(O)[C@]5(C)[C@H]12)[C@@]1(C)[C@@H](OC(C)=O)[C@H]2O[C@H]2C[C@]1(O)C(=O)[C@@H]3O
HeLa [4]
  IC50: 17.2 nM

## CC(=O)O[C@@H]1[C@H]2[C@H]3[C@H]([C@H](OC(C)=O)[C@H](OC(C)=O)[C@]2(C)[C@H]2[C@H](C)[C@@H]4O[C@@]45OC(=O)[C@@](C)(O)[C@]5(C)[C@H]12)[C@@]1(C)[C@@H](OC(C)=O)[C@H]2O[C@H]2C[C@]1(O)C(=O)[C@@H]3OC(C)=O
HeLa [4]
  IC50: 15.6 nM

## CC(=O)O[C@@H]1[C@H]2[C@H]3[C@H]([C@H](OC(C)=O)[C@H](OC(C)=O)[C@]2(C)[C@H]2[C@H](C)[C@@H]4O[C@@]45OC(=O)[C@@](C)(O)[C@]5(C)[C@H]12)[C@]1(C)[C@H](C[C@@H]2O[C@@H]2[C@@H]1OC(C)=O)C(=O)[C@@H]3O
HeLa [15]
  Ratio IC50: 231

## CC(=O)O[C@H]1C[C@H]2[C@H]([C@@H]3[C@@H](O)[C@@H]4[C@H]([C@H](C)C=C5OC(=O)[C@@](C)(O)[C@@]54C)[C@]31C)[C@@H](O)C(=O)[C@H]1C[C@@H]3O[C@@H]3[C@H](OC(=O)CC(C)C)[C@@]12C
HeLa [16]
  Ratio IC50: 42
HeLa [4]
  IC50: 47 nM

## CC(=O)O[C@@H]1[C@H]2[C@@H]3C(=O)C(O)=C4C[C@@H]5O[C@@H]5[C@H](OC(C)=O)[C@]4(C)[C@H]3[C@H](OC(C)=O)[C@H](OC(C)=O)[C@]2(C)[C@H]2[C@H](C)[C@@H]3O[C@@]34OC(=O)[C@@](C)(O)[C@]4(C)[C@H]12
HeLa [4]
  IC50: 820 nM

## CC(=O)O[C@H]1C[C@H]2[C@H]([C@@H]3[C@@H](O)[C@@H]4[C@H]([C@H](C)[C@@H]5O[C@@]56OC(=O)[C@@](C)(O)[C@]46C)[C@]31C)[C@@H](O)C(=O)[C@H]1C[C@@H]3O[C@@H]3[C@H](OC(C)=O)[C@@]12C
HeLa [4]
  IC50: 14.5 nM

## CC(=O)O[C@@H]1[C@H]2[C@@H]3[C@@H](OC(C)=O)C(=O)[C@@]4(O)C[C@@H]5O[C@@H]5[C@H](OC(C)=O)[C@]4(C)[C@H]3C[C@H](OC(C)=O)[C@]2(C)[C@H]2[C@H](C)[C@@H]3O[C@@]34OC(=O)[C@@](C)(O)[C@]4(C)[C@H]12
HeLa [4]
  IC50: 29.6 nM

## CC(=O)O[C@H]1[C@H]2[C@H]([C@@H]3[C@@H](O)[C@@H]4[C@H]([C@H](C)[C@@H]5O[C@@]56OC(=O)[C@@](C)(O)[C@]46C)[C@@]3(C)[C@H]1OC(C)=O)[C@@H](O)C(=O)[C@H]1C[C@@H]3O[C@@H]3[C@H](OC(C)=O)[C@]21C
HeLa [17]
  Ratio IC50: 734

## CC(=O)O[C@H]1[C@H]2[C@@H]([C@@H](O)[C@@H](O)[C@H]3C[C@@H]4O[C@@H]4[C@H](OC(C)=O)[C@]23C)[C@@H]2[C@@H](O)[C@@H]3[C@H]([C@H](C)C=C4OC(=O)[C@@](C)(O)[C@@]43C)[C@@]2(C)[C@H]1OC(C)=O
HeLa [14]
  Activity: inactive

## CC(=O)O[C@@H]1[C@H]2[C@@H]3C(=O)C(O)=C4C[C@@H]5O[C@@H]5[C@H](OC(C)=O)[C@]4(C)[C@H]3[C@H](OC(C)=O)[C@H](OC(C)=O)[C@]2(C)[C@@H]2[C@@H]1[C@]1(C)C(=C[C@H]2C)OC(=O)[C@@]1(C)O
HeLa [4]
  IC50: 3480 nM
